In ChEMBL document CHEMBL4052805, “Discovery of novel 4(1H)-quinolone derivatives as potential antiproliferative and apoptosis inducing agents” (Bioorg Med Chem Lett, 2017):
Where a name gives a salt, the structure may show the parent alone. The source made the active and inactive calls. The calls are words filed in the database; no cut-off is given here.

Legend:
[1] = test system: HepG2; experiment: Cytotoxicity against human HepG2 cells assessed as reduction in cell viability after 24 hrs by MTT assay; details: HepG2, 24 h
[2] = test system: PC-3; experiment: Cytotoxicity against human PC3 cells assessed as reduction in cell viability after 24 hrs by MTT assay; details: PC-3, 24 h
[3] = test system: MCF7; experiment: Cytotoxicity against human MCF7 cells assessed as reduction in cell viability after 24 hrs by MTT assay; details: MCF7, 24 h
[4] = test system: HCT-8; experiment: Cytotoxicity against human HCT8 cells assessed as reduction in cell viability after 24 hrs by MTT assay; details: HCT-8, 24 h
[5] = test system: HEp-2; experiment: Cytotoxicity against human Hep2 cells assessed as reduction in cell viability after 24 hrs by MTT assay; details: HEp-2, 24 h
[6] = test system: HeLa; experiment: Cytotoxicity against human HeLa cells assessed as reduction in cell viability after 24 hrs by MTT assay
[7] = test system: BGC-823; experiment: Cytotoxicity against human BGC823 cells assessed as reduction in cell viability after 24 hrs by MTT assay; details: BGC-823, 24 h
[8] = test system: HepG2; experiment: Increase in p53 expression in human HepG2 cells at 10 to 20 ug/ml after 24 hrs by Western blot analysis; type: functional, cell-based
[9] = test system: HepG2; experiment: Induction of apoptosis in human HepG2 cells assessed as increase in Bak protein expression at 10 to 20 ug/ml after 24 hrs by Western blot analysis; type: functional, cell-based
[10] = test system: HepG2; experiment: Induction of DNA damage in human HepG2 cells assessed as increase in PARP level after 24 hrs by Western blot analysis; type: functional, cell-based
[11] = test system: HepG2; experiment: Cell cycle arrest in human HepG2 cells assessed as accumulation at G2/M phase after 24 hrs by propidium iodide staining based flow cytometry; type: functional
[12] = test system: HepG2; experiment: Induction of apoptosis in human HepG2 cells assessed as necrotic cells at 20 ug/ml after 24 hrs by annexin V-FITC/propidium iodide staining based flow cytometry (reference value: 0.36%); type: functional
[13] = biological target: Cellular tumor antigen p53 (Homo sapiens) (UniProt P04637); experiment: Activation of p53 (unknown origin) transfected in human HepG2 cells at 4 uM after 24 hrs by dual-luciferase assay relative to control; type: cell-based
Sequence of Cellular tumor antigen p53 (Homo sapiens) (P04637 whole entry, looked up): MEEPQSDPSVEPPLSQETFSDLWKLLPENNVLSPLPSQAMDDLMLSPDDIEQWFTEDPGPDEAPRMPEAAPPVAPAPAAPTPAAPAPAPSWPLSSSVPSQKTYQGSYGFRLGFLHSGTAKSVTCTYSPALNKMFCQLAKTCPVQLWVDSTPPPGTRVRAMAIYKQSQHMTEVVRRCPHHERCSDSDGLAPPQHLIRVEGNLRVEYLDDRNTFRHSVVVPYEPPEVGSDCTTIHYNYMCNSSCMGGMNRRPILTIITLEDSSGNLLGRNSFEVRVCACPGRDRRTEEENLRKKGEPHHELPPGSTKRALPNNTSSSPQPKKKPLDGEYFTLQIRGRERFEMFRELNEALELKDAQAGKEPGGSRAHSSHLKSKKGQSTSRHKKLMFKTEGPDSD
Method in brief: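 HepG2 cells transfected with the pathway reporter for 24 h, then exposed to 4 μM compound for a further 24 h; reporter activity read by dual-luciferase assay.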

[14] = test system: HepG2; experiment: Induction of apoptosis in human HepG2 cells assessed as viable cells at 10 ug/ml after 24 hrs by annexin V-FITC/propidium iodide staining based flow cytometry (reference value: 89.59%); type: functional; details: HepG2, 24 h, read-out: Activity
[15] = test system: HepG2; experiment: Induction of apoptosis in human HepG2 cells assessed as necrotic cells at 10 ug/ml after 24 hrs by annexin V-FITC/propidium iodide staining based flow cytometry (reference value: 0.36%); type: functional
[16] = test system: HepG2; experiment: Induction of apoptosis in human HepG2 cells assessed as late apoptotic cells at 20 ug/ml after 24 hrs by annexin V-FITC/propidium iodide staining based flow cytometry (reference value: 3.50%); type: functional
[17] = test system: HepG2; experiment: Downregulation of CDK1 expression in human HepG2 cells after 24 hrs by Western blot analysis; type: functional, cell-based
[18] = test system: HepG2; experiment: Downregulation of cyclin B1 expression in human HepG2 cells after 24 hrs by Western blot analysis; type: functional, cell-based
[19] = test system: HepG2; experiment: Induction of apoptosis in human HepG2 cells assessed as late apoptotic cells at 10 ug/ml after 24 hrs by annexin V-FITC/propidium iodide staining based flow cytometry (reference value: 3.50%); type: functional
[20] = test system: HepG2; experiment: Induction of apoptosis in human HepG2 cells assessed as viable cells at 20 ug/ml after 24 hrs by annexin V-FITC/propidium iodide staining based flow cytometry (reference value: 89.59%); type: functional; details: HepG2, 24 h, read-out: Activity
[21] = test system: HepG2; experiment: Induction of apoptosis in human HepG2 cells assessed as early apoptotic cells at 10 ug/ml after 24 hrs by annexin V-FITC/propidium iodide staining based flow cytometry (reference value: 6.56%); type: functional
[22] = biological target: Cellular tumor antigen p53 (Homo sapiens) (UniProt P04637); experiment: Activation of p53 in human HepG2 cells assessed as increase in p21 expression at 10 to 20 ug/ml after 24 hrs by Western blot analysis; type: cell-based
[23] = test system: HepG2; experiment: Induction of apoptosis in human HepG2 cells after 24 hrs by annexin V-FITC/propidium iodide staining based flow cytometry; type: functional, cell-based
[24] = test system: HepG2; experiment: Antiproliferative activity against human HepG2 cells up to 100 uM by CCK-8 assay; type: functional, cell-based; details: TDE = time-dependent effect
Method in brief: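 HepG2 cells were seeded and left 24 h, then treated with a range of compound concentrations for 24 h. Viability was read by CCK-8 assay.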

[25] = test system: HepG2; experiment: Induction of DNA damage in human HepG2 cells assessed as increase in caspase-3 level after 24 hrs by Western blot analysis; type: functional, cell-based
[26] = test system: HepG2; experiment: Anticlonogenic activity against human HepG2 cells at 10 uM treated for 24 hrs measured after 6 days by crystal violet staining based assay; type: functional, cell-based
[27] = test system: HepG2; experiment: Induction of apoptosis in human HepG2 cells assessed as early apoptotic cells at 20 ug/ml after 24 hrs by annexin V-FITC/propidium iodide staining based flow cytometry (reference value: 6.56%); type: functional

Compound | IC50 [1] | IC50 [2] | IC50 [3] | IC50 [4] | IC50 [5] | IC50 [6] | IC50 [7] | further results
Oc1ccnc2cc(Cl)ccc12 | > 50 µM | > 50 µM | > 50 µM | > 50 µM | > 50 µM | > 50 µM | > 50 µM | 
NCCCNC(=O)c1cn(Cc2ccccc2)c2cc(Cl)ccc2c1=O | 5.42 µM | 9.12 µM | 5.02 µM | 14.5 µM | 8.31 µM | 4.54 µM | 6.71 µM | 
COc1cccc2c1C(=O)c1c(O)c3c(c(O)c1C2=O)C[C@@](O)(C(=O)CO)C[C@@H]3O[C@H]1C[C@H](N)[C@H](O)[C@H](C)O1 [DOXORUBICIN HYDROCHLORIDE] | < 1 µM | < 1 µM | < 1 µM | < 1 µM | < 1 µM | < 1 µM | < 1 µM | 
Cl.NCCCNC(=O)c1cn(CCCc2ccccc2)c2cc(Cl)ccc2c1=O | < 1 µM | 6.92 µM | 3.12 µM | 6.03 µM | 3.24 µM | 2.31 µM | 3.2 µM | Activity [8]: Active; Activity [9]: Active; Activity [10]: Dose-dependent effect; Activity [11]: Dose-dependent effect; Activity [12]: 4.5%; fold change (FC) [13]: 1.5; viability at 10 µg/mL [14]: 88.5%; Activity [15]: 0.75%; Activity [16]: 18.44%; Activity [17]: Dose-dependent effect; Activity [18]: Dose-dependent effect; Activity [19]: 3.71%; viability at 20 µg/mL [20]: 66.3%; Activity [21]: 7.01%; Activity [22]: Active; Activity [23]: Dose-dependent effect; Activity [24]: Tde; Activity [25]: Dose-dependent effect; Activity [26]: Active; Activity [27]: 10.72%
CCCCn1cc(C(=O)NCCCN)c(=O)c2ccc(Cl)cc21 | 5.23 µM | 12 µM | 12.6 µM | 22.3 µM | 21.7 µM | 15 µM | 16.6 µM | 
C=CCn1cc(C(=O)NCCCN)c(=O)c2ccc(Cl)cc21 | 17 µM | 13.2 µM | 31.6 µM | 34.7 µM | 36.5 µM | 22.4 µM | 20 µM | 
CCn1cc(C(=O)NCCCN)c(=O)c2ccc(Cl)cc21 | 13.8 µM | 12.6 µM | 35.5 µM | 31.6 µM | 28.2 µM | 20 µM | 30.2 µM | 
